Tests used:
[1] = system: Human immunodeficiency virus 1; assay: Antiviral activity against CXCR4-tropic HIV-1 NL4-3 infected in human TZM-bl cells assessed as inhibition of virus-induced cytopathic effect preincubated with cells for 30 mins followed by viral infection measured after 48 hrs in presence of p-24 HIV-1 Ag by luciferase reporter gene assay; type: functional, cell-based; conditions: Human immunodeficiency virus 1, NL4-3, TZM-bl
Outline: (§1)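 TZM-bl cells, 1 × 10^4 per well in DMEM with 10% FBS and 10 mM […], incubated 30 min at 37 °C with compound. Then HIV-1 NL4.3 (X4) or BaL (R5) added at 100 pg p24 Ag per well. After 48 h, cells lysed with luciferase substrate. Tat-induced luminescence read after 10 min dark incubation as a measure of replication.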

[2] = system: Human immunodeficiency virus 1; assay: Antiviral activity against CCR5 tropic HIV1 BaL infected in human TZM-bl cells assessed as inhibition of virus-induced cytopathic effect preincubated with cells for 30 mins followed by viral infection measured after 48 hrs in presence of p-24 HIV-1 Ag by luciferase reporter gene assay; type: functional, cell-based; conditions: Human immunodeficiency virus 1, BaL; outline: as §1
[3] = Cytotoxicity against human TZM-bl cells assessed as cell viability by tetrazolium dye assay; type: cell-based
[4] = system: Human immunodeficiency virus 1; assay: Antiviral activity against CXCR4-tropic HIV-1 NL4-3 infected in human PHA-stimulated PBMC assessed as inhibition of viral replication by measuring reduction in p24 antigen production preincubated with cells for 30 mins followed by viral infection measured on day 10 post infection in presence of IL-2 by ELISA; type: functional; conditions: Human immunodeficiency virus 1, NL4-3
Outline: (§2)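 PBMCs stimulated with 2 μg/mL PHA for 3 days at 37 °C, then 5 × 10^5 cells/ml preincubated 30 min at 37 °C with serial compound dilutions plus 2 ng/mL IL-2. Infected with 1500 pg/well HIV-1 BaL or 500 pg/well other isolates. IL-2 re-added on days 3 and 6. Supernatant p24 Ag measured by ELISA at day 10. EC50 is 50% inhibition of replication.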

[5] = system: Human immunodeficiency virus 1; assay: Antiviral activity against CCR5 tropic HIV1 BaL infected in human PHA-stimulated PBMC assessed as inhibition of viral replication by measuring reduction in p24 antigen production preincubated with cells for 30 mins followed by viral infection measured on day 10 post infection in presence of IL-2 by ELISA; type: functional; conditions: Human immunodeficiency virus 1, BaL; outline: as §2
[6] = Cytotoxicity against human PHA-stimulated PBMC assessed as cell viability by tetrazolium dye assay; type: cell-based
[7] = Selectivity index, ratio of CC50 for human TZM-bl cells to EC50 for CXCR4-tropic HIV-1 NL4-3 infected in human TZM-bl cells; type: toxicity, cell-based; conditions: read-out: Ratio CC50/EC50
[8] = Selectivity index, ratio of CC50 for human TZM-bl cells to EC50 for CCR5 tropic HIV1 BaL infected in human TZM-bl cells; type: toxicity, cell-based; conditions: read-out: Ratio CC50/EC50
[9] = Selectivity index, ratio of CC50 for human PHA-stimulated PBMC to IC50 for CXCR4-tropic HIV-1 NL4-3 infected in human PHA-stimulated PBMC
[10] = Selectivity index, ratio of CC50 for human PHA-stimulated PBMCs to IC50 for CCR5 tropic HIV1 BaL infected in human PHA-stimulated PBMC
[11] = system: Human immunodeficiency virus 1; assay: Antiviral activity against tenofovir-resistant CXCR4-tropic HIV-1 NL4-3 harboring reverse transcriptase K65R mutant infected in human MT4 cells assessed as inhibition of viral replication inhibition of virus-induced cytopathic effect after 6 days by XTT dye based assay; type: functional, cell-based; conditions: Human immunodeficiency virus 1, NL4-3, MT4, 144 h
Outline: (§3)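 MT-4 cells, 1 × 10^4 per well, given compound dilutions and wild-type NL4-3 or K65R NL4-3. Virus titred to give 85–95% cell killing at day 6. Incubated 6 days at 37 °C, 5% CO2. Viability read by XTT at 450/650 nm. EC50 from CPE reduction and toxicity from uninfected drug wells, by four-parameter fit. Fold change is K65R EC50 over wild-type EC50.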

[12] = system: Human immunodeficiency virus 1; assay: Selectivity ratio of EC50 for tenofovir-resistant CXCR4-tropic HIV-1 NL4-3 harboring reverse transcriptase K65R mutant infected in human MT4 cells to EC50 for CXCR4-tropic HIV-1 NL4-3 infected in human MT4 cells; type: functional; outline: as §3
[13] = Cytotoxicity against human MT4 cells assessed as reduction in cell viability after 6 days by XTT tetrazolium dye-based assay; outline: as §3
Hepatitis B virus [14] = assay: Antiviral activity against HBV ayw1 infected in human HepG2(2.2.15) cells assessed as reduction in viral replication by measuring extracellular viral DNA copy number after 6 days by real-time qPCR method; type: functional, cell-based; conditions: ayw1, HepG2 2.2.15, 144 h
Outline: (§4)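 HepG2.2.15 cells (two copies of HBV ayw1 genome), 1.5 × 10^4/well in DMEM with 2% FBS and 380 μg/mL G418. After 16–24 h, compound added in triplicate, medium with compound renewed at day 3. Supernatant collected at day 6, Pronase-treated, and extracellular HBV DNA measured by TaqMan qPCR (precore/core) against an HBV DNA standard curve. EC50/EC90 derived; CC50 by MTS uptake.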

[15] = Cytotoxicity against human HepG2.2.15 cells assessed as cell viability by tetrazolium dye uptake assay; type: cell-based, HepG2 2.2.15
Outline: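 HepG2.2.15 cells (two integrated copies of HBV ayw1 genome) were seeded at 1.5 × 10^4 cells/well in DMEM with 2% FBS, 380 μg/mL G418, glutamine, antibiotics and nonessential amino acids. After 16−24 h, medium with various compound concentrations was added in triplicate and renewed on day 3. After 6 days of treatment, viability was read by MTS uptake and CC50 was calculated.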

[16] = Selectivity index, ratio of CC50 for HepG2.2.15 cells to EC50 for HBV ayw1 infected in human HepG2(2.2.15) cells assessed as reduction in viral replication by measuring extracellular viral DNA copy; outline: as §4
Human betaherpesvirus 5 [17] = assay: Antiviral activity against Human cytomegalovirus AD169 infected in HEL cells assessed as inhibition of virus-induced cytopathic effect; type: functional, cell-based; conditions: Human betaherpesvirus 5, AD169, HEL
Outline: (§5)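 HEL fibroblast monolayers inoculated with 100 CCID50 HCMV (AD-169, Davis) or 20 PFU VZV (TK+ Oka, TK− 07-1). Adsorbed 1–2 h, inoculum removed, then incubated with compound dilutions. HCMV cytopathicity or VZV plaques scored once untreated infected controls reached completion. EC50 is 50% reduction. SI is CC50/EC50, and the potency ratio is the ratio of EC50s.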

Human betaherpesvirus 5 [18] = assay: Antiviral activity against HCMV Davis strain infected in HEL cells assessed as inhibition of virus-induced cytopathic effect; type: functional, cell-based; conditions: Human betaherpesvirus 5, Davis; outline: as §5
Human alphaherpesvirus 3 [19] = assay: Antiviral activity against thymidine kinase expressing Varicella-Zoster virus Oka strain assessed as inhibition of plaque formation; type: functional; conditions: Human alphaherpesvirus 3, strain Oka vaccine; outline: as §5
Human alphaherpesvirus 3 [20] = assay: Antiviral activity against thymidine kinase deficient Varicella-Zoster virus 07-1 infected in HEL cells assessed as inhibition of plaque formation; type: functional, cell-based; conditions: Human alphaherpesvirus 3, 07-1, HEL; outline: as §5
[21] = Cytotoxic activity against HEL cells assessed as alteration of cell morphology after 3 days by microscopic method; type: cell-based; conditions: human
Outline: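 HEL cells with compound; MCC is the lowest concentration giving microscopically detectable alteration of cell morphology.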

[22] = Cytotoxic activity against HEL cells assessed as reduction in cell proliferation after 3 days by coulter counting method; type: cell-based; conditions: human
Outline: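 HEL cells seeded at 5 × 10^3/well, grown 24 h, then given compound for 3 days at 37 °C. Cell number counted by Coulter counter. CC50 is 50% reduction of proliferation relative to untreated controls, read from graphic plots.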

[23] = Half life in human plasma at 1 uM by HPLC-MS/MS method; type: ADME, cell-free
Outline: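 Human plasma preincubated 10 min with pH 7.4 phosphate buffer at 37 °C. Compound added at final 1 μM and sampled at 0, 0.5, 1, 1.5 and 2 h into acetonitrile. Centrifuged and analysed by HPLC-MS/MS. t1/2 is the mean of two experiments.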

[24] = Half life in human liver microsomes at 0.1 uM in presence of NADPH by HPLC-MS/MS method; type: ADME, microsome
Outline: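 Pooled human liver microsomes preincubated 10 min at 37 °C with an NADPH-regenerating system (1 mM NADP, 5 mM G6P, G6PDH) in pH 7.4 phosphate with 3 mM MgCl2 and 1 mM EDTA. Compound added at final 0.1 μM and sampled at 0–60 min into acetonitrile/methanol. Analysed by HPLC-MS/MS, mean of two experiments.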

[25] = Selectivity index, ratio of CC50 for human HEL cells to EC50 for HCMV AD-169 strain; outline: as §5
[26] = Selectivity index, ratio of CC50 for human HEL cells to EC50 for HCMV Davis strain; outline: as §5
[27] = system: Human immunodeficiency virus 1; assay: Antiviral activity against CXCR4-tropic HIV-1 NL4-3 infected in human MT4 cells assessed as inhibition of virus-induced cytopathic effect after 6 days by XTT dye based assay; type: functional, cell-based; conditions: Human immunodeficiency virus 1, NL4-3, MT4, 144 h; outline: as §3
[28] = system: Human immunodeficiency virus 1; assay: Antiviral activity against HIV-1 infected in human MT4 cells measured on day 5 post-infection by trypan blue dye staining-based method; type: functional, cell-based; conditions: Human immunodeficiency virus 1, MT4, 120 h
[29] = system: Human immunodeficiency virus 2; assay: Antiviral activity against HIV-2 infected in human MT4 cells measured on day 5 post-infection by trypan blue dye staining-based method; type: functional, cell-based; conditions: Human immunodeficiency virus 2, MT4, 120 h
Hepatitis B virus [30] = assay: Antiviral activity against HBV infected in human HepG2(2.2.15) cells assessed as decrease in extracellular HBV DNA levels after 12 days by dot blot analysis; type: functional, cell-based; conditions: HepG2 2.2.15, 288 h
Hepatitis B virus [31] = assay: Antiviral activity against HBV ayw1 infected in human HepG2(2.2.15) cells assessed as reduction in viral replication by measuring intracellular viral DNA copy number after 6 days byr by real-time qPCR assay; type: functional, cell-based; conditions: ayw1, HepG2 2.2.15, 144 h
Outline: (§6)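 Run as the HepG2.2.15 6-day assay (triplicate compound, medium with compound renewed at day 3). At the end, total intracellular DNA was isolated from the cells and HBV DNA copy number measured by TaqMan qPCR. EC50/EC90 derived; SI is CC50/EC50.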

[32] = Selectivity index, ratio of CC50 for HepG2.2.15 cells to EC50 for HBV ayw1 infected in human HepG2(2.2.15) cells assessed as reduction in viral replication by measuring intracellular viral DNA copy; outline: as §6

| SMILES | EC50 [1] [nM] | EC50 [2] [nM] | CC50 [3] [nM] | IC50 [4] [nM] | IC50 [5] [nM] | CC50 [6] [nM] | selectivity ratio [7] | selectivity ratio [8] | Ratio CC50/IC50 [9] | Ratio CC50/IC50 [10] | EC50 (Hepatitis B virus [14]) [nM] | EC90 (Hepatitis B virus [14]) [nM] | CC50 [15] [nM] | Ratio CC50/EC50 [16] | EC50 (Human betaherpesvirus 5 [17]) [nM] | EC50 (Human betaherpesvirus 5 [18]) [nM] | EC50 (Human alphaherpesvirus 3 [19]) [nM] | EC50 (Human alphaherpesvirus 3 [20]) [nM] | MCC at 72 h [21] [µM] | CC50 at 72 h [22] [nM] | also measured |
| --- | --- | --- | --- | --- | --- | --- | --- | --- | --- | --- | --- | --- | --- | --- | --- | --- | --- | --- | --- | --- | --- |
| CCCCCOC(=O)C[C@H](NP(=O)(CO[C@@H](CF)Cn1cnc2c(=O)[nH]c(N)nc21)Oc1ccccc1)C(=O)OCCCCC (stereo partly specified) | 73 | 60 | > 100000 | 20 | 170 | 9310 | > 1370 | > 1670 | 466 | 55 | 20 | 620 | > 100000 | >5000 | 4430 | 1980 | 890 | 110 | 153 | 10200 | EC50 [11]: 80 nM; Ratio EC50 [12]: 8; CC50 at 144 h [13]: > 1000 nM; half-life at 1 µM [23]: 73 min; half-life at 0.1 µM [24]: 2 min; Ratio CC50/EC50 [25]: <10; Ratio CC50/EC50 [26]: <10; EC50 [27]: 10 nM |
| CCCCCOC(=O)C[C@H](NP(=O)(CO[C@H](CF)Cn1cnc2c(=O)[nH]c(N)nc21)Oc1ccccc1)C(=O)OCCCCC (stereo partly specified) | 160 | 220 | > 100000 | 30 | 130 | 11200 | > 625 | > 455 | 374 | 86 | 130 | 2860 | > 100000 | >769 | 5940 | 3050 | 590 | 79 | 153 | 27800 | Ratio CC50/EC50 [25]: <10; Ratio CC50/EC50 [26]: <10 |
| Nc1ncnc2c1ncn2C[C@@H](CF)OCP(=O)(O)O | 5950 | 6470 | > 100000 | 1190 | 3730 | > 100000 | > 17 | > 15 | 84 | 27 | > 1650 | > 100000 | > 100000 | >61 | > 328000 | > 328000 | 98000 | 131000 | > 328 |  | EC50 [28]: 8000 nM; EC50 [29]: 8000 nM; EC50 (Hepatitis B virus [30]): 1200 nM |
| C=C1[C@H](CO)[C@@H](O)C[C@@H]1n1cnc2c(=O)[nH]c(N)nc21.O [ENTECAVIR] |  |  |  |  |  |  |  |  |  |  | < 10 | > 1000 | > 1000 | >2381 |  |  |  |  |  |  | EC50 (Hepatitis B virus [31]): 0.35 nM; EC90 (Hepatitis B virus [31]): > 1000 nM; Ratio CC50/EC50 [32]: >2857 |
| Nc1ccn([C@@H]2CS[C@H](CO)O2)c(=O)n1 [LAMIVUDINE] |  |  |  |  |  |  |  |  |  |  | 20 | > 2000 | > 2000 | >105 |  |  |  |  |  |  | EC50 (Hepatitis B virus [31]): 8.87 nM; EC90 (Hepatitis B virus [31]): > 2000 nM; Ratio CC50/EC50 [32]: >225 |
